Experimental data published in ChEMBL document CHEMBL5058577, “EUbOPEN Chemogenomics Library 2 (Multiplex)” (2022).

System: HEK-293T
Experiment: Multiplex assay against HEK293T
Format: toxicity, cell-based
Settings: human
Outline: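 Four dyes were applied at seeding to live cells: Hoechst33342, BioTracker Green Microtubule Cytoskeleton Dye, MitoTracker Red and Annexin V Alexa Fluor 680. Imaging after compound addition used a CQ1 microscope at 37°C and 5% CO2. CellPathfinder machine-learning gating then sorted cells into Hoechst high-intensity objects or normal cells, normal cells into healthy, pyknosed or fragmented nuclei, and pyknosed cells into mitotic or apoptotic, with tubulin, mitochondrial-mass and membrane-permeability phenotypes given as per cents of healthy-nucleus cells.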

[1] = 12 h, 1 µM, compound concentration 1 uM, replicate 1
[2] = 12 h, 1 µM, compound concentration 1 uM, replicate 2
[3] = 12 h, 10 µM, compound concentration 10 uM, replicate 1
[4] = 12 h, 10 µM, compound concentration 10 uM, replicate 2
[5] = 24 h, 1 µM, compound concentration 1 uM, replicate 1
[6] = 24 h, 1 µM, compound concentration 1 uM, replicate 2
[7] = 24 h, 10 µM, compound concentration 10 uM, replicate 1
[8] = 24 h, 10 µM, compound concentration 10 uM, replicate 2
[9] = 48 h, 1 µM, compound concentration 1 uM, replicate 1
[10] = 48 h, 1 µM, compound concentration 1 uM, replicate 2
[11] = 48 h, 10 µM, compound concentration 10 uM, replicate 1
[12] = 48 h, 10 µM, compound concentration 10 uM, replicate 2

## CN(C)c1ccnc2sc3c(=O)n(N4CCCCCC4)cnc3c12
[1]
  Population Apoptotic (%): 45%
  Population Fragmented Nuclei (%): 9%
  Population Healthy Nuclei (%): 76%
  Population Hoechst High Intensity Objects (%): 4%
  Population Membrane Permeable-Phenotype (%): 1%
  Population Mitochondria Different-Phenotype (%): 50%
  Population Mitotic Cells (%): 54%
  Population Normal (%): 95%
  Population Pyknosed Nuclei (%): 13%
  Population Tubulin-Different-Phenotype (%): 43%
  Total Cell Count: 360
[2]
  Population Apoptotic (%): 51%
  Population Fragmented Nuclei (%): 5%
  Population Healthy Nuclei (%): 82%
  Population Hoechst High Intensity Objects (%): 8%
  Population Membrane Permeable-Phenotype (%): 0%
  Population Mitochondria Different-Phenotype (%): 67%
  Population Mitotic Cells (%): 48%
  Population Normal (%): 91%
  Population Pyknosed Nuclei (%): 12%
  Population Tubulin-Different-Phenotype (%): 25%
  Total Cell Count: 335
[3]
  Population Apoptotic (%): 36%
  Population Fragmented Nuclei (%): 4%
  Population Healthy Nuclei (%): 81%
  Population Hoechst High Intensity Objects (%): 10%
  Population Membrane Permeable-Phenotype (%): 0%
  Population Mitochondria Different-Phenotype (%): 78%
  Population Mitotic Cells (%): 63%
  Population Normal (%): 89%
  Population Pyknosed Nuclei (%): 14%
  Population Tubulin-Different-Phenotype (%): 79%
  Total Cell Count: 387
[4]
  Population Apoptotic (%): 59%
  Population Fragmented Nuclei (%): 9%
  Population Healthy Nuclei (%): 72%
  Population Hoechst High Intensity Objects (%): 13%
  Population Mitochondria Different-Phenotype (%): 76%
  Population Mitotic Cells (%): 40%
  Population Normal (%): 86%
  Population Pyknosed Nuclei (%): 17%
  Population Tubulin-Different-Phenotype (%): 59%
  Total Cell Count: 308
[5]
  Population Apoptotic (%): 30%
  Population Fragmented Nuclei (%): 10%
  Population Healthy Nuclei (%): 76%
  Population Hoechst High Intensity Objects (%): 4%
  Population Membrane Permeable-Phenotype (%): 1%
  Population Mitochondria Different-Phenotype (%): 27%
  Population Mitotic Cells (%): 70%
  Population Normal (%): 95%
  Population Pyknosed Nuclei (%): 12%
  Population Tubulin-Different-Phenotype (%): 24%
  Total Cell Count: 510
[6]
  Population Apoptotic (%): 25%
  Population Fragmented Nuclei (%): 7%
  Population Healthy Nuclei (%): 84%
  Population Hoechst High Intensity Objects (%): 5%
  Population Membrane Permeable-Phenotype (%): 0%
  Population Mitochondria Different-Phenotype (%): 51%
  Population Mitotic Cells (%): 74%
  Population Normal (%): 94%
  Population Pyknosed Nuclei (%): 7%
  Population Tubulin-Different-Phenotype (%): 22%
  Total Cell Count: 470
[7]
  Population Apoptotic (%): 42%
  Population Fragmented Nuclei (%): 7%
  Population Healthy Nuclei (%): 76%
  Population Hoechst High Intensity Objects (%): 8%
  Population Membrane Permeable-Phenotype (%): 0%
  Population Mitochondria Different-Phenotype (%): 80%
  Population Mitotic Cells (%): 57%
  Population Normal (%): 91%
  Population Pyknosed Nuclei (%): 16%
  Population Tubulin-Different-Phenotype (%): 71%
  Total Cell Count: 428
[8]
  Population Apoptotic (%): 66%
  Population Fragmented Nuclei (%): 10%
  Population Healthy Nuclei (%): 74%
  Population Hoechst High Intensity Objects (%): 13%
  Population Mitochondria Different-Phenotype (%): 75%
  Population Mitotic Cells (%): 33%
  Population Normal (%): 86%
  Population Pyknosed Nuclei (%): 15%
  Population Tubulin-Different-Phenotype (%): 53%
  Total Cell Count: 359
[9]
  Population Apoptotic (%): 27%
  Population Fragmented Nuclei (%): 13%
  Population Healthy Nuclei (%): 78%
  Population Hoechst High Intensity Objects (%): 2%
  Population Membrane Permeable-Phenotype (%): 0%
  Population Mitochondria Different-Phenotype (%): 23%
  Population Mitotic Cells (%): 72%
  Population Normal (%): 97%
  Population Pyknosed Nuclei (%): 7%
  Population Tubulin-Different-Phenotype (%): 14%
  Total Cell Count: 721
[10]
  Population Apoptotic (%): 20%
  Population Fragmented Nuclei (%): 11%
  Population Healthy Nuclei (%): 82%
  Population Hoechst High Intensity Objects (%): 3%
  Population Membrane Permeable-Phenotype (%): 2%
  Population Mitochondria Different-Phenotype (%): 31%
  Population Mitotic Cells (%): 80%
  Population Normal (%): 96%
  Population Pyknosed Nuclei (%): 6%
  Population Tubulin-Different-Phenotype (%): 15%
  Total Cell Count: 663
[11]
  Population Apoptotic (%): 70%
  Population Fragmented Nuclei (%): 15%
  Population Healthy Nuclei (%): 72%
  Population Hoechst High Intensity Objects (%): 8%
  Population Membrane Permeable-Phenotype (%): 0%
  Population Mitochondria Different-Phenotype (%): 66%
  Population Mitotic Cells (%): 29%
  Population Normal (%): 91%
  Population Pyknosed Nuclei (%): 12%
  Population Tubulin-Different-Phenotype (%): 54%
  Total Cell Count: 497
[12]
  Population Apoptotic (%): 57%
  Population Fragmented Nuclei (%): 11%
  Population Healthy Nuclei (%): 75%
  Population Hoechst High Intensity Objects (%): 6%
  Population Mitochondria Different-Phenotype (%): 63%
  Population Mitotic Cells (%): 42%
  Population Normal (%): 93%
  Population Tubulin-Different-Phenotype (%): 45%
  Total Cell Count: 450

## C[C@H](NC(=O)c1c(C(F)F)nn(C)c1Oc1cccc(C(F)(F)F)c1)c1ccc(C(=O)O)cc1 [PALUPIPRANT]
[1]
  Population Apoptotic (%): 40%
  Population Fragmented Nuclei (%): 6%
  Population Healthy Nuclei (%): 80%
  Population Hoechst High Intensity Objects (%): 7%
  Population Membrane Permeable-Phenotype (%): 0%
  Population Mitochondria Different-Phenotype (%): 44%
  Population Mitotic Cells (%): 59%
  Population Normal (%): 92%
  Population Pyknosed Nuclei (%): 13%
  Population Tubulin-Different-Phenotype (%): 28%
  Total Cell Count: 407
[2]
  Population Apoptotic (%): 27%
  Population Healthy Nuclei (%): 83%
  Population Hoechst High Intensity Objects (%): 5%
  Population Mitochondria Different-Phenotype (%): 60%
  Population Mitotic Cells (%): 72%
  Population Normal (%): 94%
  Population Pyknosed Nuclei (%): 10%
  Total Cell Count: 475
[3]
  Population Apoptotic (%): 38%
  Population Fragmented Nuclei (%): 7%
  Population Healthy Nuclei (%): 76%
  Population Hoechst High Intensity Objects (%): 7%
  Population Membrane Permeable-Phenotype (%): 0%
  Population Mitochondria Different-Phenotype (%): 55%
  Population Mitotic Cells (%): 61%
  Population Normal (%): 92%
  Population Pyknosed Nuclei (%): 16%
  Population Tubulin-Different-Phenotype (%): 40%
  Total Cell Count: 371
[4]
  Population Apoptotic (%): 60%
  Population Fragmented Nuclei (%): 5%
  Population Healthy Nuclei (%): 77%
  Population Hoechst High Intensity Objects (%): 10%
  Population Mitochondria Different-Phenotype (%): 68%
  Population Mitotic Cells (%): 40%
  Population Normal (%): 89%
  Population Pyknosed Nuclei (%): 17%
  Population Tubulin-Different-Phenotype (%): 27%
  Total Cell Count: 293
[5]
  Population Apoptotic (%): 36%
  Population Fragmented Nuclei (%): 9%
  Population Healthy Nuclei (%): 80%
  Population Hoechst High Intensity Objects (%): 5%
  Population Membrane Permeable-Phenotype (%): 1%
  Population Mitochondria Different-Phenotype (%): 27%
  Population Mitotic Cells (%): 63%
  Population Normal (%): 94%
  Population Pyknosed Nuclei (%): 10%
  Population Tubulin-Different-Phenotype (%): 18%
  Total Cell Count: 527
[6]
  Population Apoptotic (%): 46%
  Population Fragmented Nuclei (%): 7%
  Population Healthy Nuclei (%): 83%
  Population Hoechst High Intensity Objects (%): 4%
  Population Membrane Permeable-Phenotype (%): 0%
  Population Mitochondria Different-Phenotype (%): 35%
  Population Mitotic Cells (%): 53%
  Population Normal (%): 95%
  Population Pyknosed Nuclei (%): 9%
  Population Tubulin-Different-Phenotype (%): 19%
  Total Cell Count: 604
[7]
  Population Apoptotic (%): 26%
  Population Fragmented Nuclei (%): 9%
  Population Healthy Nuclei (%): 74%
  Population Hoechst High Intensity Objects (%): 3%
  Population Membrane Permeable-Phenotype (%): 0%
  Population Mitochondria Different-Phenotype (%): 46%
  Population Mitotic Cells (%): 73%
  Population Normal (%): 96%
  Population Pyknosed Nuclei (%): 16%
  Population Tubulin-Different-Phenotype (%): 29%
  Total Cell Count: 465
[8]
  Population Apoptotic (%): 55%
  Population Fragmented Nuclei (%): 7%
  Population Healthy Nuclei (%): 79%
  Population Hoechst High Intensity Objects (%): 7%
  Population Mitochondria Different-Phenotype (%): 52%
  Population Mitotic Cells (%): 44%
  Population Normal (%): 92%
  Population Pyknosed Nuclei (%): 13%
  Population Tubulin-Different-Phenotype (%): 19%
  Total Cell Count: 353
[9]
  Population Apoptotic (%): 25%
  Population Fragmented Nuclei (%): 13%
  Population Healthy Nuclei (%): 79%
  Population Hoechst High Intensity Objects (%): 2%
  Population Membrane Permeable-Phenotype (%): 1%
  Population Mitochondria Different-Phenotype (%): 17%
  Population Mitotic Cells (%): 75%
  Population Normal (%): 97%
  Population Pyknosed Nuclei (%): 7%
  Population Tubulin-Different-Phenotype (%): 13%
  Total Cell Count: 916
[10]
  Population Apoptotic (%): 21%
  Population Fragmented Nuclei (%): 14%
  Population Healthy Nuclei (%): 78%
  Population Hoechst High Intensity Objects (%): 4%
  Population Membrane Permeable-Phenotype (%): 0%
  Population Mitochondria Different-Phenotype (%): 18%
  Population Mitotic Cells (%): 78%
  Population Normal (%): 95%
  Population Pyknosed Nuclei (%): 6%
  Population Tubulin-Different-Phenotype (%): 9%
  Total Cell Count: 867
[11]
  Population Apoptotic (%): 29%
  Population Fragmented Nuclei (%): 18%
  Population Healthy Nuclei (%): 75%
  Population Hoechst High Intensity Objects (%): 1%
  Population Membrane Permeable-Phenotype (%): 1%
  Population Mitochondria Different-Phenotype (%): 24%
  Population Mitotic Cells (%): 70%
  Population Normal (%): 98%
  Population Pyknosed Nuclei (%): 6%
  Population Tubulin-Different-Phenotype (%): 16%
  Total Cell Count: 821
[12]
  Population Apoptotic (%): 28%
  Population Fragmented Nuclei (%): 15%
  Population Healthy Nuclei (%): 77%
  Population Hoechst High Intensity Objects (%): 3%
  Population Membrane Permeable-Phenotype (%): 0%
  Population Mitochondria Different-Phenotype (%): 28%
  Population Mitotic Cells (%): 71%
  Population Normal (%): 96%
  Population Tubulin-Different-Phenotype (%): 17%
  Total Cell Count: 554
